ChEMBL document CHEMBL4715736, “Identification of anticancer agents based on the thieno[2,3-b]pyridine and 1H-pyrazole molecular scaffolds” (2016)

Columns and labels:
Type in all cases: functional
[1] = tested on: HCT-15; experiment: Growth inhibition of human HCT-15 cells assessed as cell growth at 0.01 uM incubated for 48 hrs by sulforhodamine B assay relative to control; details: read-out: Activity
[2] = tested on: SF-295; experiment: Growth inhibition of human SF-295 cells assessed as cell growth at 100 uM incubated for 48 hrs by sulforhodamine B assay relative to control; details: read-out: Activity
[3] = tested on: A549; experiment: Growth inhibition of human A549/ATCC cells incubated for 48 hrs by sulforhodamine B assay; details: for CC50: read-out: LC50 (the source's name)
In short: (§1)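 NCI Developmental Therapeutics Program NCI60 panel. Compounds that were active in the 10 µM one-dose screen went on to dose–response testing. Growth at each concentration is expressed relative to untreated control (100%). GI50 (concentration giving 50% of maximal inhibition of proliferation) and TGI (concentration giving total growth inhibition) were derived from the curves.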

[4] = tested on: NCI-H522; experiment: Growth inhibition of human NCI-H522 cells assessed as cell growth at 0.1 uM incubated for 48 hrs by sulforhodamine B assay relative to control; details: read-out: Activity
[5] = tested on: SNB-19; experiment: Growth inhibition of human SNB-19 cells assessed as cell growth at 0.1 uM incubated for 48 hrs by sulforhodamine B assay relative to control; details: read-out: Activity
[6] = tested on: RXF 393; experiment: Growth inhibition of human RXF 393 cells assessed as cell growth at 1 uM incubated for 48 hrs by sulforhodamine B assay relative to control; details: read-out: Activity
[7] = tested on: MDA-MB-468; experiment: Growth inhibition of human MDA-MB-468 cells assessed as cell growth at 100 uM incubated for 48 hrs by sulforhodamine B assay relative to control; details: read-out: Activity
[8] = tested on: RXF 393; experiment: Growth inhibition of human RXF 393 cells assessed as cell growth at 0.1 uM incubated for 48 hrs by sulforhodamine B assay relative to control; details: read-out: Activity
[9] = tested on: HOP-62; experiment: Growth inhibition of human HOP-62 cells incubated for 48 hrs by sulforhodamine B assay
In short: (§2)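 NCI60 panel at the NCI Developmental Therapeutics Program. Only compounds active in the 10 µM screen went to dose-response testing. GI50, the concentration giving 50% of maximal inhibition of proliferation, and TGI, the concentration giving total growth inhibition, were derived from the dose-response curves.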

[10] = tested on: SN12C; experiment: Growth inhibition of human SN12C cells incubated for 48 hrs by sulforhodamine B assay; details: for CC50: read-out: LC50 (the source's name)
In short: (§3)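 NCI DTP 60-line human tumour panel. Dose-response curves were run only for ligands active in the initial 10 µM screen. GI50 (concentration giving 50% of maximal inhibition of proliferation) and TGI (concentration giving total growth inhibition) were derived from these curves.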

[11] = tested on: SNB-75; experiment: Growth inhibition of human SNB-75 cells assessed as cell growth at 0.01 uM incubated for 48 hrs by sulforhodamine B assay relative to control; details: read-out: Activity
[12] = tested on: T47D; experiment: Growth inhibition of human T47D cells assessed as cell growth at 1 uM incubated for 48 hrs by sulforhodamine B assay relative to control; details: read-out: Activity
[13] = tested on: SW-620; experiment: Growth inhibition of human SW-620 cells assessed as cell growth at 0.01 uM incubated for 48 hrs by sulforhodamine B assay relative to control; details: read-out: Activity
[14] = tested on: HOP-92; experiment: Growth inhibition of human HOP-92 cells incubated for 48 hrs by sulforhodamine B assay; in short: as §2
[15] = tested on: RPMI-8226; experiment: Growth inhibition of human RPMI-8226 cells assessed as cell growth at 100 uM incubated for 48 hrs by sulforhodamine B assay relative to control; details: read-out: Activity
[16] = tested on: SK-OV-3; experiment: Growth inhibition of human SK-OV-3 cells assessed as cell growth at 1 uM incubated for 48 hrs by sulforhodamine B assay relative to control; details: read-out: Activity
[17] = tested on: CAKI-1; experiment: Growth inhibition of human CAKI-1 cells assessed as cell growth at 1 uM incubated for 48 hrs by sulforhodamine B assay relative to control; details: read-out: Activity; in short: as §1
[18] = tested on: RPMI-8226; experiment: Growth inhibition of human RPMI-8226 cells assessed as cell growth at 1 uM incubated for 48 hrs by sulforhodamine B assay relative to control; details: read-out: Activity
[19] = tested on: SW-620; experiment: Growth inhibition of human SW-620 cells incubated for 48 hrs by sulforhodamine B assay; in short: as §3
[20] = tested on: M14; experiment: Growth inhibition of human M14 cells assessed as cell growth at 0.01 uM incubated for 48 hrs by sulforhodamine B assay relative to control; details: read-out: Activity
[21] = tested on: PC-3; experiment: Growth inhibition of human PC-3 cells assessed as cell growth at 0.1 uM incubated for 48 hrs by sulforhodamine B assay relative to control; details: read-out: Activity
[22] = tested on: SK-MEL-28; experiment: Growth inhibition of human SK-MEL-28 cells assessed as cell growth at 0.01 uM incubated for 48 hrs by sulforhodamine B assay relative to control; details: read-out: Activity
[23] = tested on: UO-31; experiment: Growth inhibition of human UO-31 cells incubated for 48 hrs by sulforhodamine B assay; details: for CC50: read-out: LC50 (the source's name); in short: as §3
[24] = tested on: MDA-MB-468; experiment: Growth inhibition of human MDA-MB-468 cells assessed as cell growth at 1 uM incubated for 48 hrs by sulforhodamine B assay relative to control; details: read-out: Activity
[25] = tested on: 786-0; experiment: Growth inhibition of human 786-0 cells assessed as cell growth at 0.1 uM incubated for 48 hrs by sulforhodamine B assay relative to control; details: read-out: Activity; in short: as §1
[26] = tested on: LOX IMVI; experiment: Growth inhibition of human LOX IMVI cells assessed as cell growth at 0.1 uM incubated for 48 hrs by sulforhodamine B assay relative to control; details: read-out: Activity
[27] = tested on: HCT-15; experiment: Growth inhibition of human HCT-15 cells assessed as cell growth at 1 uM incubated for 48 hrs by sulforhodamine B assay relative to control; details: read-out: Activity
[28] = tested on: SF-268; experiment: Growth inhibition of human SF-268 cells assessed as cell growth at 1 uM incubated for 48 hrs by sulforhodamine B assay relative to control; details: read-out: Activity
[29] = tested on: TK-10; experiment: Growth inhibition of human TK-10 cells incubated for 48 hrs by sulforhodamine B assay; details: for CC50: read-out: LC50 (the source's name); in short: as §3
[30] = tested on: HT-29; experiment: Growth inhibition of human HT-29 cells assessed as cell growth at 0.1 uM incubated for 48 hrs by sulforhodamine B assay relative to control; details: read-out: Activity
[31] = tested on: NCI-H23; experiment: Growth inhibition of human NCI-H23 cells assessed as cell growth at 0.1 uM incubated for 48 hrs by sulforhodamine B assay relative to control; details: read-out: Activity
[32] = tested on: SF-539; experiment: Growth inhibition of human SF-539 cells assessed as cell growth at 100 uM incubated for 48 hrs by sulforhodamine B assay relative to control; details: read-out: Activity
[33] = tested on: KM12; experiment: Growth inhibition of human KM12 cells assessed as cell growth at 0.1 uM incubated for 48 hrs by sulforhodamine B assay relative to control; details: read-out: Activity
[34] = tested on: SK-OV-3; experiment: Growth inhibition of human SK-OV-3 cells incubated for 48 hrs by sulforhodamine B assay; details: for CC50: read-out: LC50 (the source's name); in short: as §3
[35] = tested on: SR; experiment: Growth inhibition of human SR cells assessed as cell growth at 100 uM incubated for 48 hrs by sulforhodamine B assay relative to control; details: read-out: Activity

`COc1cccc(NC(=O)c2sc3nc4c(cc3c2N)CN(Cc2ccccc2)CC4)c1` gave a growth at 0.01 µM [1] of 92%, a growth at 100 µM [2] of -52% and a GI50 [3] of 3.79 µM. It also gave a TGI [3] of 53.8 µM, a CC50 [3] greater than 100 µM and a growth at 0.1 µM [4] of 95%. For the same compound, the growth at 0.1 µM [5] was 94%, the growth at 1 µM [6] was 84% and the growth at 100 µM [7] was -8%. It also gave a growth at 0.1 µM [8] of 95%, a GI50 [9] of 1.83 µM and an LC50 [9] of 41.1 µM. It also gave a TGI [9] of 6.47 µM, a GI50 [10] of 11.2 µM and a TGI [10] greater than 100 µM. It also gave a CC50 [10] greater than 100 µM, a growth at 0.01 µM [11] of 88% and a growth at 1 µM [12] of 71%. It also gave a growth at 0.01 µM [13] of 100%, a GI50 [14] of 2.21 µM and an LC50 (concentration killing 50% of the starting cells) [14] greater than 100 µM. The TGI [14] was 24.1 µM, the growth at 100 µM [15] was 27% and the growth at 1 µM [16] was 81%. For the same compound, the growth at 1 µM [17] was 78%, the growth at 1 µM [18] was 84% and the GI50 [19] was 1.85 µM. It also gave an LC50 (concentration killing 50% of cells) [19] greater than 100 µM, a TGI [19] of 72.2 µM and a growth at 0.01 µM [20] of 96%. The growth at 0.1 µM [21] was 88%, the growth at 0.01 µM [22] was 97% and the GI50 [23] was 3.27 µM. The TGI [23] was 32.3 µM, the CC50 [23] was greater than 100 µM and the growth at 1 µM [24] was 64%. For the same compound, the growth at 0.1 µM [25] was 93%, the growth at 0.1 µM [26] was 102% and the growth at 1 µM [27] was 49%. It also gave a growth at 1 µM [28] of 91%, a GI50 [29] of 4.82 µM and a TGI [29] of 21.6 µM. It also gave a CC50 [29] of 86.8 µM, a growth at 0.1 µM [30] of 103% and a growth at 0.1 µM [31] of 101%. It also gave a growth at 100 µM [32] of -75%, a growth at 0.1 µM [33] of 98% and a GI50 [34] of 2.78 µM. The TGI [34] was 14 µM, the CC50 [34] was 62.5 µM and the growth at 100 µM [35] was -19%.

Work on `CN1CCc2nc3sc(C(N)=O)c(N)c3c(-c3cccs3)c2C1` yielded a growth at 0.01 µM [1] of 103%, a growth at 100 µM [2] of 4% and a GI50 [3] of 3.37 µM. For the same compound, the TGI [3] was greater than 100 µM, the CC50 [3] was greater than 100 µM and the growth at 0.1 µM [4] was 100%. The growth at 0.1 µM [5] was 103%, the growth at 1 µM [6] was 55% and the growth at 100 µM [7] was -59%. The growth at 0.1 µM [8] was 85%, the GI50 [9] was 3.27 µM and the LC50 [9] was greater than 100 µM. For the same compound, the TGI [9] was greater than 100 µM, the GI50 [10] was 2.69 µM and the TGI [10] was greater than 100 µM. The CC50 [10] was greater than 100 µM, the growth at 0.01 µM [11] was 95% and the growth at 1 µM [12] was 84%. It also gave a growth at 0.01 µM [13] of 105%, a GI50 [14] of 3.16 µM and an LC50 (concentration killing 50% of the starting cells) [14] greater than 100 µM. For the same compound, the TGI [14] was 9.16 µM, the growth at 100 µM [15] was 1% and the growth at 1 µM [16] was 89%. It also gave a growth at 1 µM [17] of 82%, a growth at 1 µM [18] of 119% and a GI50 [19] of 4.02 µM. For the same compound, the LC50 (concentration killing 50% of cells) [19] was greater than 100 µM, the TGI [19] was greater than 100 µM and the growth at 0.01 µM [20] was 107%. It also gave a growth at 0.1 µM [21] of 110%, a growth at 0.01 µM [22] of 106% and a GI50 [23] of 3.47 µM. It also gave a TGI [23] greater than 100 µM, a CC50 [23] greater than 100 µM and a growth at 1 µM [24] of 77%. It also gave a growth at 0.1 µM [25] of 99%, a growth at 0.1 µM [26] of 83% and a growth at 1 µM [27] of 93%. It also gave a growth at 1 µM [28] of 107%, a GI50 [29] of 3.32 µM and a TGI [29] of 13.1 µM. It also gave a CC50 [29] greater than 100 µM, a growth at 0.1 µM [30] of 104% and a growth at 0.1 µM [31] of 95%. The growth at 100 µM [32] was -39%, the growth at 0.1 µM [33] was 105% and the GI50 [34] was 3.35 µM. The TGI [34] was greater than 100 µM, the CC50 [34] was greater than 100 µM and the growth at 100 µM [35] was -19%.
